Legend:
[1] = test system: CR3^kd cells; assay: Cell-based Aβ degradation assay with LA-1 treatment in CR3 knockdown cells; conditions: CR3 knockdown BV2 cells; Fig. 4 B
Procedure, shortened: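 CR3kd BV2 cells carried a stable CD11b-targeting shRNA lentivirus; controls carried empty vector. Lines were selected with 5 µg/ml puromycin and sorted for CD11b <80% of control. Cells were seeded at 250,000/well and attached overnight. Test compound or vehicle in serum-free DMEM was added 30 min before 1 µg/ml Aβ1-42. Timed samples went into 2× protease inhibitor. Total Aβ was measured by electrochemiluminescent ELISA (21D12 capture, 3D6 detection, Aβ1-40 standards).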

[2] = test system: APP-overexpressing Chinese hamster ovary cells; assay: APP expression and processing after LA-1 treatment; assay type: cell-based; conditions: APP-overexpressing CHO cells, lysates and supernatants after 6 h; Fig. S2 A–F
Procedure, shortened: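 Cells were APP-overexpressing CHO cells exposed to test compound in serum-free culture medium. Lysates and supernatants were harvested after 6 h.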

[3] = Mass spectrometric analysis of LA-1 in brain and plasma; assay type: in vivo, mouse; conditions: concluded from brain levels after single i.p. dose, perfused brains
Procedure, shortened: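 Male C57BL/6 mice received 500 µl of 50 µM test compound i.p., three mice per time point, sampled from 5 min to 8 h. EDTA plasma and PBS-perfused hemibrains were collected; brain was homogenised in water. Extracts diluted in methanol/acetonitrile were analysed by C18 LC-MS/MS (isocratic 85% acetonitrile, MRM m/z 420.103→375.800 and 420.103→230.000). Levels were interpolated from spiked-matrix standard curves by cubic regression.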

[4] = test system: acutely isolated microglia and PBMCs; assay type: in vivo, mouse; conditions: after 10 d of LA-1 injections; n = 5 mice per group; Fig. S2 I, J
Procedure, shortened: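 Mice received 500 µl of 50 µM test compound or DMSO vehicle in PBS i.p. daily for 10 d. Microglia were isolated from perfused, enzymatically dissociated brains with CD45 microbeads, and PBMCs by Ficoll. Cells were kept on ice, washed and Fc-blocked 15 min. They were then stained 30 min with labelled antibodies against CD162, CD62L, CD18, CD54, CD14, CD49d, CD11a and CD11b.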

[5] = test system: primary microglia; assay: qPCR analysis of mRNA from primary microglia of LA-1-treated mice; assay type: in vivo, mouse; conditions: microglia from LA-1-treated mice, qPCR normalized to GAPDH, n = 5
Procedure, shortened: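 Mice received test compound i.p. daily for 10 d (500 µl of 50 µM; DMSO/PBS vehicle). Microglia were isolated from perfused, dissociated brains with CD45 microbeads and frozen immediately for RNA. cDNA diluted 1:20 was amplified with SYBR Green. Expression was calculated by ΔΔCt relative to GAPDH.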

[6] = test system: ISF Aβ; assay type: in vivo, mouse; conditions: 4-h LA-1 infusion and 12-h washout; n = 2 mice; Fig. 5 D, E
Procedure, shortened: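 A 38-kD cutoff microdialysis probe was placed in the left hippocampus (bregma −3.1, midline −2.5, 3.2 mm below dura, 12°). It was perfused at 1 µl/min with 0.15% BSA artificial CSF, pH 7.35. After 8 h baseline, test compound was reverse-dialysed at 100 µM. Fractions were collected every 60–90 min, and Aβ40 was measured by sandwich ELISA (mHJ2 capture, mHJ5.1 detection). Male mice were used.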

For `O=C(O)c1ccc(-c2ccc(/C=C3\SC(=S)N(Cc4ccccc4)C3=O)o2)cc1` [LA-1, Leukadherin 1], the “LA-1 effect on Aβ degradation in CR3^kd cells” value [1] was “absent”, the “APP expression and processing” value [2] was “did not change” and the BBB penetration [3] was “demonstrating BBB penetration”. For the same molecule, the “Vascular adhesion markers on acutely isolated microglia and PBMCs” value [4] was “no changes”, the “tPA mRNA in microglia” value ([5]; Fig. 4 E) was “significant increase” and the “MMP2 or MMP9 mRNA levels in microglia” value ([5]; Fig. 4 F) was “did not observe differences”. For the same molecule, the “Reversibility of ISF Aβ reduction after exchanging drug for perfusion buffer” value [6] was “reversible”.

From article PMC5379986 (The Journal of Experimental Medicine, 2017)
